Columns and labels:
Renin (Homo sapiens) = target: T1, Renin (Homo sapiens) (UniProt P00797); assay: Inhibition of human recombinant renin using fluorescence-quenched (RE(EDANS)IHPFHLVIHTK(Dabcyl)R as substrate at 100 uM incubated for 1 hr prior to substrate addition measured after 1 hr by fluorescence polarization assay
T1 sequence (whole entry): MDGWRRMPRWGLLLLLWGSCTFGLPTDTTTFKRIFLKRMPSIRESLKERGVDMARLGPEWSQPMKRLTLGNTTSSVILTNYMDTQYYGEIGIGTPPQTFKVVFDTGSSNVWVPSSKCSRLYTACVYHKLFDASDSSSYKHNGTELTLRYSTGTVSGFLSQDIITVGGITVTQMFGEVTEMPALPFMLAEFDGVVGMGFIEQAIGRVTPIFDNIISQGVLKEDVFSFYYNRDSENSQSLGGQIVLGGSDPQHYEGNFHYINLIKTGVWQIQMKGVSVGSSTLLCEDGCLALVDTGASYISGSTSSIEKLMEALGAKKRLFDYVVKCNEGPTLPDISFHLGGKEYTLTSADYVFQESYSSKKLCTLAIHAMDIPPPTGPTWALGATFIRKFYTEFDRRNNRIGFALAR

Renin [1] = target: T2, Renin (Homo sapiens, UniProt P00797); assay: Inhibition of human recombinant renin using fluorescence-quenched (RE(EDANS)IHPFHLVIHTK(Dabcyl)R as substrate incubated for 1 hr prior to substrate addition measured after 1 hr by fluorescence polarization assay
T2 sequence (P00797 whole entry): T1 sequence (whole entry)

Renin [2] = target: T2, Renin; assay: Binding affinity to human recombinant renin by NMR titration analysis
Rattus norvegicus [3] = assay: Antihypertensive activity in po dosed telemetered hypertensive double-transgenic rat model expressing human renin and angiotensinogen assessed as reduction of mean arterial blood pressure; type: functional, organism-based; settings: Artery
Procedure, shortened: (§1)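 Telemetered hypertensive double-transgenic rats given a single oral dose (6 or 30 mg/kg); mean arterial blood pressure monitored for maximal reduction from pre-treatment baseline and time to 50% recovery to baseline.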

Beta-secretase 1 = Beta-secretase 1 (Homo sapiens, UniProt P56817); assay: Inhibition of human recombinant BACE1 expressed in baculovirus-infected SF9 cells using fluorescence-quenched RE(EDANS)-EVNLDAEF-K(DABSYL)-R as substrate incubated for 1 hr prior to substrate addition measured after 1 hr by fluorescence polarization assay
Beta-secretase 1, sequence (P56817 whole entry): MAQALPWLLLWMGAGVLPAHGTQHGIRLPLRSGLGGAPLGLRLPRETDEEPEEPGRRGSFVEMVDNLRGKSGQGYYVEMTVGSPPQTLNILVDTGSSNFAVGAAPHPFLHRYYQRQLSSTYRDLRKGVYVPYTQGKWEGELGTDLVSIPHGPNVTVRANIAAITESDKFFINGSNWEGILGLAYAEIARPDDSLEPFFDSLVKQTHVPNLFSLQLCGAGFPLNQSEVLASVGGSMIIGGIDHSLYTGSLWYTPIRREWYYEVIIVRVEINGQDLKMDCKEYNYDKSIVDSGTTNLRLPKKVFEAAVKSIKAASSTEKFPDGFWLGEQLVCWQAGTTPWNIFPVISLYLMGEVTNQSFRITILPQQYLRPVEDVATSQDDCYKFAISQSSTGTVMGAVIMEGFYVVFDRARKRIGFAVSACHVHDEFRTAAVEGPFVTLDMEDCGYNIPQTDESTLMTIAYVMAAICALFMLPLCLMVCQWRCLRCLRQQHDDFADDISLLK

Cytochrome P450 3A4 = Cytochrome P450 3A4 (Homo sapiens, UniProt P08684); assay: Time dependent inhibition of CYP3A4 (unknown origin); type: ADME; settings: TDE = time-dependent effect
Cytochrome P450 3A4, sequence (P08684 whole entry): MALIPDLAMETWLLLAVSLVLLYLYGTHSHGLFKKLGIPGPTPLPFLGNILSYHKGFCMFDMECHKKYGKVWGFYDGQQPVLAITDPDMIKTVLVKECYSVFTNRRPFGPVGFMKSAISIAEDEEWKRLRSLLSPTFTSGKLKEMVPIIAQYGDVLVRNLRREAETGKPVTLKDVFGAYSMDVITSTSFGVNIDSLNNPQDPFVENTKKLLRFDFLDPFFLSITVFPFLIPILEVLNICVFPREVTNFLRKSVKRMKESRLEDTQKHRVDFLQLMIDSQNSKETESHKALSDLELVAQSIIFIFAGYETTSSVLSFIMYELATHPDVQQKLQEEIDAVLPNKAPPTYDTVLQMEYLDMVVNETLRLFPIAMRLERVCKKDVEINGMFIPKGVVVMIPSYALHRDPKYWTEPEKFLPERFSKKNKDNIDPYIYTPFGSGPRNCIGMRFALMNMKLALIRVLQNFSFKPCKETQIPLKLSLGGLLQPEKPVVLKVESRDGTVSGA

Cathepsin E = target: T3, Cathepsin E (Homo sapiens, UniProt P14091); assay: Inhibition of human recombinant cathepsin E expressed in Escherichia coli using fluorescence-quenched Ac-E-D(EDANS)-KPILFFRLG-K(Dabcyl)-E-Amid as substrate incubated for 1 hr prior to substrate addition measured after 1 hr by fluorescence polarization assay
T3 sequence (P14091 whole entry): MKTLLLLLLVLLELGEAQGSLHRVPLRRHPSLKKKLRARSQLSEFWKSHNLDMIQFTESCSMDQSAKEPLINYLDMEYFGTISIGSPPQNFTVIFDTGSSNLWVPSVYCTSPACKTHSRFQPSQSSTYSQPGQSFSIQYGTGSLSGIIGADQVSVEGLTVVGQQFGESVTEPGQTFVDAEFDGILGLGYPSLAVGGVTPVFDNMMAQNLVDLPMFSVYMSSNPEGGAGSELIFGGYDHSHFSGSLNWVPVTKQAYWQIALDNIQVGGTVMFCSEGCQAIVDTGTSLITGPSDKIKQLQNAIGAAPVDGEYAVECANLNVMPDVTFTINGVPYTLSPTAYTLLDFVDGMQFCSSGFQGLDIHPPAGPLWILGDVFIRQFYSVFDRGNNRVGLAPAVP

Rattus norvegicus [4] = assay: Antihypertensive activity in telemetered hypertensive double-transgenic rat model expressing human renin angiotensinogen assessed as time required for 50 % recovery at 6 mg/kg, po; type: functional; procedure, shortened: as §1
[5] = Oral bioavailability in Sprague-Dawley rat at 6 mg/kg by HPLC analysis; type: ADME, organism-based; settings: in vivo
Procedure, shortened: (§2)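 Fed Sprague–Dawley rats dosed at 2 mg/kg i.v. and 6 mg/kg p.o.; plasma levels followed over 24 h to derive oral AUC(0-24 h), Cmax, t1/2, plasma clearance, Vdss and oral bioavailability.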

[6] = Half life in Sprague-Dawley rat at 2 mg/kg, iv and 6 mg/kg, po by HPLC analysis; type: ADME, organism-based; settings: in vivo; procedure, shortened: as §2
Rattus norvegicus [7] = assay: Antihypertensive activity in telemetered hypertensive double-transgenic rat model expressing human renin angiotensinogen assessed as time required for 50 % recovery at 30 mg/kg, po; type: functional; procedure, shortened: as §1
Rattus norvegicus [8] = assay: Antihypertensive activity in telemetered hypertensive double-transgenic rat model expressing human renin and angiotensinogen assessed as reduction of mean arterial blood pressure at 30 mg/kg, po; type: functional, Artery; procedure, shortened: as §1
Gastricsin = target: T4, Gastricsin (Homo sapiens, UniProt P20142); assay: Inhibition of human recombinant pepsin C expressed in Escherichia coli using fluorescence-quenched Dabcyl-E-R-Nle-F-L-S-F-P-EDANS as substrate incubated for 1 hr prior to substrate addition measured after 1 hr by fluorescence polarization assay
T4 sequence (P20142 whole entry): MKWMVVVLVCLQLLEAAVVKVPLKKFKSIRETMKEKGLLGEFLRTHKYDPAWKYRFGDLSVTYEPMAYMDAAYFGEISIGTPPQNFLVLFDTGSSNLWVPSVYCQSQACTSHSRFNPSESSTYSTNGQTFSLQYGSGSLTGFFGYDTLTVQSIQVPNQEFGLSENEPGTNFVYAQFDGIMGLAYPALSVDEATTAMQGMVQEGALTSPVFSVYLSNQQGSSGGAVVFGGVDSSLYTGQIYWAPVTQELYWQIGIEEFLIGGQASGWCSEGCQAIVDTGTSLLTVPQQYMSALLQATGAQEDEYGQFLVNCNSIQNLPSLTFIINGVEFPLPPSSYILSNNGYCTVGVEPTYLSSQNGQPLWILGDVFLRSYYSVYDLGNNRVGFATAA

Beta-secretase 2 = target: T5, Beta-secretase 2 (Homo sapiens, UniProt Q9Y5Z0); assay: Inhibition of human recombinant BACE2 expressed in baculovirus-infected SF9 cells using fluorescence-quenched RE(EDANS)-EVNLDAEF-K(DABSYL)-R as substrate incubated for 1 hr prior to substrate addition measured after 1 hr by fluorescence polarization assay
T5 sequence (Q9Y5Z0 whole entry): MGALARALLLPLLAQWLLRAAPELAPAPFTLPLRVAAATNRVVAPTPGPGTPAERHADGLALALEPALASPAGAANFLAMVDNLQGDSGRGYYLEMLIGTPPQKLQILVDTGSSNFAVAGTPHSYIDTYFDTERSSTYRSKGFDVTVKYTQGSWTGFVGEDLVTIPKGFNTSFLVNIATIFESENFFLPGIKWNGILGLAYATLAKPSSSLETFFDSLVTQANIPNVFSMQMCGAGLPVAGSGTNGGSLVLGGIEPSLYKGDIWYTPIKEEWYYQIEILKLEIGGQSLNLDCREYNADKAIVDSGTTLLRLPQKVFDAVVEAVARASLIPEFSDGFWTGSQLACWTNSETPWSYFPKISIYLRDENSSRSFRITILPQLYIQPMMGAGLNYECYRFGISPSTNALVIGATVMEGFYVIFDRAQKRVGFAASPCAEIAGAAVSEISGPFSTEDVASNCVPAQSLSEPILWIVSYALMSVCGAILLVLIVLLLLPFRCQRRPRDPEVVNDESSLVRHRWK

[9] = Volume of distribution at steady state in Sprague-Dawley rat at 2 mg/kg, iv and 6 mg/kg, po by HPLC analysis; type: ADME, organism-based; settings: in vivo, read-out: Vdss; procedure, shortened: as §2
Renin [10] = target: T2, Renin; assay: Inhibition of human plasma renin
Rattus norvegicus [11] = assay: Antihypertensive activity in telemetered hypertensive double-transgenic rat model expressing human renin and angiotensinogen assessed as reduction of mean arterial blood pressure at 6 mg/kg, po; type: functional, Artery; procedure, shortened: as §1
Cathepsin D = Cathepsin D (Homo sapiens, UniProt P07339); assay: Inhibition of human recombinant cathepsin D expressed in baculovirus-infected SF9 cells using fluorescence-quenched Ac-E-D(EDANS)-KPILFFRLG-K(Dabcyl)-E-Amid as substrate incubated for 1 hr prior to substrate addition measured after 1 hr by fluorescence polarization assay
Cathepsin D, sequence (P07339 65-162 limits assumed): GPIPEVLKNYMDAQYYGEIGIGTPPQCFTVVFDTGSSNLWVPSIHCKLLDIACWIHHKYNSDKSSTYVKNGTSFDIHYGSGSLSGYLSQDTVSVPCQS
Cathepsin D, sequence (P07339 169-412 limits assumed): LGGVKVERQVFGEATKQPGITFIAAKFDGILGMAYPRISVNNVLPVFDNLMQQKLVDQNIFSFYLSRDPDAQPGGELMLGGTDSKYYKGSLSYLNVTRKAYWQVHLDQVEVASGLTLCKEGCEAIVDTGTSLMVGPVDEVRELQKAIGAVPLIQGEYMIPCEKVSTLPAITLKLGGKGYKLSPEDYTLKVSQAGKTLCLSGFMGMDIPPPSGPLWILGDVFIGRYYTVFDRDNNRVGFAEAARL

[12] = AUC (0 to 24 hrs) in Sprague-Dawley rat at 6 mg/kg, po by HPLC analysis; type: ADME, organism-based; parameters: time < 24 hr, dose 6 mg/kg, route oral; settings: plasma; procedure, shortened: as §2
[13] = Plasma clearance in Sprague-Dawley rat at 2 mg/kg, iv and 6 mg/kg, po by HPLC analysis; type: ADME, organism-based; procedure, shortened: as §2
[14] = Inhibition of human recombinant pepsin A expressed in Escherichia coli using fluorescence-quenched Dabcyl-E-R-Nle-F-L-S-F-P-EDANS as substrate incubated for 1 hr prior to substrate addition measured after 1 hr by fluorescence polarization assay
[15] = Cmax in Sprague-Dawley rat at 6 mg/kg, po by HPLC analysis; type: ADME, organism-based; parameters: dose 6 mg/kg, route oral; settings: in vivo; procedure, shortened: as §2

SMILES: O=C(NCC1c2ccccc2Oc2ccccc21)C1CCCNC1 (racemic)
- inhibition (Renin (Homo sapiens)): 0%

SMILES: OC(CC1c2ccccc2Sc2ccccc21)CN1CCCC1 (racemic)
- IC50 (Renin [1]): > 100000 nM
- Kd (Renin [2]): > 500000 nM

SMILES: Cc1ccc(S(=O)(=O)N[C@@H]2CNC[C@H](C(=O)NCC(c3ccccc3)c3ccccc3)C2)cc1
- IC50 (Renin [1]): > 30000 nM

SMILES: COCCCCC1(CNC(=O)[C@@H]2CNC[C@H](NS(=O)(=O)c3ccc(C)cc3)C2)c2ccccc2Oc2ccccc21 (racemic)
- IC50 (Renin [1]): 4 nM

SMILES: COCCCCC1(CNC(=O)[C@@H]2CNC[C@H](NS(=O)(=O)c3ccc(C)cc3)C2)c2ccccc2Oc2ccccc21 [listing 1 of 2 here]
- Activity (Rattus norvegicus [3]): Dose-dependent effect

SMILES: CC(O)CN1CC2c3ccccc3Nc3ccccc3C2C1 (racemic)
- IC50 (Renin [1]): > 100000 nM
- Kd (Renin [2]): > 500000 nM

SMILES: COCCCCC1(CNC(=O)[C@@H]2CNC[C@H](NS(=O)(=O)c3ccc(C)cc3)C2)c2ccccc2Oc2ccccc21 [listing 2 of 2 here]
- IC50 (Beta-secretase 1): > 30000 nM
- inhibition (INH) (Cytochrome P450 3A4): tde
- IC50 (Cathepsin E): > 30000 nM
- Time (Rattus norvegicus [4]): 3.1 h
- IC50 (Renin [1]): 3 nM
- bioavailability [5]: 18%
- half-life [6]: 2.3 h
- Time (Rattus norvegicus [7]): 7.8 h
- Activity (Rattus norvegicus [8]): 58 mmHg
- IC50 (Gastricsin): > 30000 nM
- IC50 (Beta-secretase 2): > 30000 nM
- Vd [9]: 5.3 L/kg
- IC50 (Renin [10]): 25 nM
- Activity (Rattus norvegicus [11]): 28 mmHg
- IC50 (Cathepsin D): > 30000 nM
- AUC(0-t) at 24 h [12]: 0.75 µM·h
- clearance [13]: 43.3 mL/min/kg
- IC50 [14]: > 30000 nM
- Cmax [15]: 222 nM

SMILES: Cc1ccc(S(=O)(=O)N[C@H]2CNC[C@@H](C(=O)NCC(c3ccccc3)c3ccccc3)C2)cc1 (racemic)
- IC50 (Renin [1]): 1200 nM

SMILES: Cc1ccc(S(=O)(=O)N[C@H]2CNC[C@@H](C(=O)NCC(c3ccccc3)c3ccccc3)C2)cc1
- IC50 (Renin [1]): 500 nM

SMILES: COCCCCC1(CNC(=O)C2CCCNC2)c2ccccc2Oc2ccccc21 (racemic)
- IC50 (Renin [1]): 4000 nM

SMILES: Cc1ccc(S(=O)(=O)N[C@H]2CNC[C@@H](C(=O)NCC3c4ccccc4Oc4ccccc43)C2)cc1 (racemic)
- IC50 (Renin [1]): 90 nM

SMILES: COCCCCC1(CNC(=O)[C@H]2CNC[C@@H](NS(=O)(=O)c3ccc(C)cc3)C2)c2ccccc2Oc2ccccc21
- IC50 (Renin [1]): 500 nM

From ChEMBL document CHEMBL2321871, “A novel class of oral direct renin inhibitors: highly potent 3,5-disubstituted piperidines bearing a tricyclic p3-p1 pharmacophore” (J Med Chem, 2013)
